A selection: hits, their analogues and other compounds. The true share with any hit is near 1.9%.
CCR6 antagonist = CCR6 receptor antagonists, primary screen, cell-based, CHO-K1, luminescence, beta-arrestin, uHTS; inhibition, % at 20 µM; CHO-K1 CCR6 PathHunter beta-arrestin, CCL20-stimulated; actives 0.49% (n = 340,000); C-C chemokine receptor type 6 (Homo sapiens), P51684;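 active = compounds whose inhibition of the agonist-driven luminescence signal at 20 µM reaches about 50%, limit read from the data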;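 also: cells stimulated with CCL20 at 14 nM final; plate controls were DMSO with CCL20 for no effect and DMSO without agonist for full effect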
Target sequence (P51684 whole entry, looked up): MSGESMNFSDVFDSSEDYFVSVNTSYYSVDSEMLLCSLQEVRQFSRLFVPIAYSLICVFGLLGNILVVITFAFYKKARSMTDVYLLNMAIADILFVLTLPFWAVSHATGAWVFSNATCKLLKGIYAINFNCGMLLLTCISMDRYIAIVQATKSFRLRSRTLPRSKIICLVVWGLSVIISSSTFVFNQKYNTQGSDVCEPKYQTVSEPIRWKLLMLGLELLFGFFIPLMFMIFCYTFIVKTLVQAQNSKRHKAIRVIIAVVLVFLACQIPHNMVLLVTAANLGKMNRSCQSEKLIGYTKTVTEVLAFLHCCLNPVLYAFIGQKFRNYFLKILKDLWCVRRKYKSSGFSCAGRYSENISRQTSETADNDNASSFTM
H9c2 TAG inh = inhibitors of triacylglycerol accumulation, primary screen, cell-based, uHTS, fluorescence, H9c2; actives 0.66% (n = 230,000); H9c2 cells, Nile Red lipid (TAG) fluorescence; cells loaded with 200 µM oleic acid; AID 651582, 2012; inhibition, % at 12.5 µM;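 active = pattern-corrected inhibition of lipid staining of at least 50% with the nuclear-stain viability signal not falling by more than 50%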;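 also: 0% = DMSO wells and 100% = triacsin C control wells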
EBI2 antag = EBI2 receptor antagonists, beta-arrestin recruitment, primary screen, cell-based, luminescence, 7a,25-OHC stimulation, uHTS | G-protein coupled receptor 183 (Homo sapiens), P32249 | inhibition, % at 5 µM | actives 0.81% (n = 360,000) | AID 651636, 2012 | 7a,25-OHC stimulated; in the data active = inhibition above about 38%;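 also: enzyme fragment complementation signal reports receptor beta-arrestin coupling in cells; 0% = agonist plus DMSO wells and 100% = wells without agonist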
APJ antagonist = antagonists of human apelin receptor APJ, primary screen, CHO-K1 cells, beta-arrestin complementation, luminescence. P35414. inhibition, % at 20 µM. actives 0.32% (n = 330,000). AID 2521, 2010;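 active = inhibition above about 40% at 20 µM, limit read from the data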;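 also: cells challenged with 10 nM apelin-13 agonist together with compound; plate controls were apelin-13 plus DMSO wells for no effect and DMSO wells lacking apelin-13 for full effect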
Target sequence (P35414 whole entry, looked up): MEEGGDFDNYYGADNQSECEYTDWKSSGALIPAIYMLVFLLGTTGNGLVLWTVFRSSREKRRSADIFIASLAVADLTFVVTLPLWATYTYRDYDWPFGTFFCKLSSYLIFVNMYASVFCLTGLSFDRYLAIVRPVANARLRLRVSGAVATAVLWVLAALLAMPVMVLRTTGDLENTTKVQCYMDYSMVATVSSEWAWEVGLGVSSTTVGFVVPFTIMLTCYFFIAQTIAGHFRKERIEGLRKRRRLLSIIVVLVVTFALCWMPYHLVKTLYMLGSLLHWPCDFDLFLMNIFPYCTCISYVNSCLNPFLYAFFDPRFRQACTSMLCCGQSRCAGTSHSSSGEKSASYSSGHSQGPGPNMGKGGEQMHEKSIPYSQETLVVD
APJ agonist = agonists of human apelin receptor APJ, primary screen, CHO-K1 cells, PathHunter beta-arrestin, luminescence; 0% DMSO wells, 100% apelin; activation, % at 20 µM; actives 0.11% (n = 330,000);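 active = activation more than six SD over the plate average, tested at 20 µM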;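 also: 0% = DMSO alone and 100% = apelin-13 at 10 nM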
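Test system: CHO-K1 APJ beta-arrestin complementation cell line. Amount: cell density 1000 per well. Controls: DMSO negative, 10 nM Apelin-13 positive. Signal: luminescent beta-gal fragment complementation, chemiluminescent substrate. Read-out basis: agonist-driven arrestin binding to APJ. Timing: compound stimulation 90 min at 25 °C, detection 60 min.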
CXCR6 block = CXCR6 receptor inhibitors, primary screen, cell-based, beta-arrestin, luminescence, CHO-K1 PathHunter, 1536-well. C-X-C chemokine receptor type 6 (Homo sapiens), O00574. inhibition, % at 20 µM. actives 0.36% (n = 360,000); in the data active = inhibition above about 34%, passing the limit was not always enough;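 also: antagonist mode with CXCL16 agonist at 10 nM final; 0% = 10 nM CXCL16 with DMSO and 100% = unstimulated wells without agonist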
CXCR6 confirm = CXCR6 receptor antagonists, confirmation, cell-based, single concentration, beta-arrestin, luminescence; shares compounds with CXCR6 block; CHO-K1 CXCR6 PathHunter beta-arrestin; inhibition, % at 20 µM; actives 65% (n = 700); AID 602409, 2012;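 active = mean inhibition over four retests above 40%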;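 also: receptor stimulated with 10 nM CXCL16 agonist; beta-galactosidase fragment complementation upon beta-arrestin recruitment to receptor; plate controls were CXCL16 plus DMSO for no effect and DMSO without CXCL16 for full effect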
Starred values were filed as active, the others as inactive; x = no result shown.

SMILES | CCR6 antagonist | H9c2 TAG inh | EBI2 antag | APJ antagonist | APJ agonist | CXCR6 block | CXCR6 confirm
C/C(=N\NC(=O)C1COc2ccccc2O1)c1ccccn1 (centres undefined) | 77.8* | x | 1.2 | 58.5* | -7.6 | 75.1* | 68.3*
O=C1C=CC2C3C(=O)N(c4ccccc4)C(=O)C3C1N2Cc1ccccc1 (centres undefined) | 58.8* | 102.7 | 21.0 | x | x | 51.3* | 45.0*
Cc1csc(N/N=C/c2ccc([N+](=O)[O-])cc2)n1 | -4.9 | x | -7.7 | 0.5 | 6.3 | -8.4 | x
S=c1nc(-c2ccccc2)[nH]c2ccc(Br)cc12 | 29.7 | 1.5 | 2.3 | 25.5 | -2.4 | 42.2* | 9.4
NC(=S)NN=C1c2cc(Cl)ccc2-c2c1cc(Cl)cc2[N+](=O)[O-] | 76.5* | 5.2 | 10.9 | x | x | 42.6* | 59.1*
COc1cc2c(cc1OC)CN(C(=O)CSc1nc(N)c(C#N)cc1C#N)CC2 | -15.6 | x | -3.0 | 5.6 | -3.4 | 45.7* | 4.3
Cc1ccc2c(c1)C1CN(C)CCC1N2C(=S)NC(=O)c1ccc(Br)cc1 (centres undefined) | 56.4* | 6.0 | 6.7 | 33.3 | -5.4 | 44.0* | 66.6*
CC(=O)Nc1ccc2c(c1)Cc1cc(N3C(=O)C=CC3=O)ccc1-2 | 115.4* | 19.4 | 25.2 | x | x | 98.8* | 72.0*
Cc1cccc(CS(=O)(=O)c2ncc(Cl)c(C(=O)NCc3ccccc3)n2)c1 | 47.8 | x | 29.8 | 16.2 | -3.3 | 56.8* | 63.5*
Cc1ccc(C)c(S(=O)(=O)N2CCN(C(=O)Cc3ccccc3)CC2)c1 | 0.9 | 5.3 | -4.4 | 21.3 | -7.9 | 9.4 | x
Nc1cccc2c1C(=O)N(C(=O)c1ccco1)C2=O | 4.8 | 3.1 | 3.4 | 21.4 | -2.3 | -1.7 | x
CCc1nc2c(OCCC3CCCCC3)cccn2c1N(C)C(=O)c1ccc(OC)cc1 | x | -4.3 | 21.7 | x | x | 44.9* | 5.6
CC1(c2nnnn2C2CCCCC2)CCC(=O)N1Cc1ccc2c(c1)OCO2 (centres undefined) | x | x | -2.3 | x | x | x | x
FC(F)Sc1ccc(NC(=S)NC2CCCCC2)cc1 | -11.2 | x | 6.6 | -4.8 | 1.8 | 56.6* | 4.0
CC(C)CNC(=O)C1(C)CCCCCN1Cc1ccccc1-c1ccccc1 (centres undefined) | x | -7.2 | 10.2 | x | x | 36.9* | 8.2
Cc1ccc(NC(=O)c2ccccc2)cc1 | 0.6 | 12.3 | -0.6 | 6.9 | 6.2 | 2.5 | x
CN(C)C(CNC(=O)C1CC(=O)N(c2cccc(C(F)(F)F)c2)C1)c1ccccc1 (centres undefined) | x | -0.4 | -7.3 | x | x | 1.2 | x
O=C(/C=C/c1ccc2c(c1)OCO2)N1CCCCC1 | 8.3 | x | 21.1 | 11.6 | -2.2 | -3.6 | x
Clc1ccc(COc2cccc(CNCc3ccncc3)c2)cc1 | 3.8 | -23.7 | -2.4 | -10.0 | 2.8 | -8.3 | x
COc1ccc(NC(=O)CN(C)S(=O)(=O)c2ccc3c(c2)CC(C)N3C(C)=O)cc1OC (centres undefined) | 11.5 | x | 4.5 | 4.8 | -2.2 | -2.5 | x
CCCc1cc(=O)oc2cc(OC(=O)CN3C(=O)NC4(CCCC4)C3=O)ccc12 | 66.7* | 2.3 | 27.8 | 7.8 | -9.7 | 46.4* | 40.0
CCOc1ccc(CCNC(=O)CCC(=O)c2cccs2)cc1OCC | 9.6 | 16.9 | -17.3 | -3.1 | -3.1 | 0.5 | x
Cc1ccc(NC(=S)NNC(=O)Nc2ccccc2)cc1 | x | -12.0 | 9.0 | 43.5* | -6.4 | 53.2* | 38.3
CC(NC(=O)CNC(=O)c1ccccc1Br)c1cccs1 (centres undefined) | 0.2 | -25.8 | 3.7 | 10.3 | -5.4 | 4.2 | x
Cc1ccc(NCCC(=O)c2ccc(Br)cc2)cc1 | 2.3 | x | 2.8 | 1.9 | -4.5 | 2.5 | x
SMILES | CCR6 antagonist | H9c2 TAG inh | EBI2 antag | APJ antagonist | APJ agonist | CXCR6 block | CXCR6 confirm
COc1ccc(N2CCN(S(=O)(=O)CCNC(=O)/C=C/c3ccc4c(c3)OCO4)CC2)cc1 | 0.8 | 16.8 | 13.4 | -27.2 | -0.7 | -8.5 | x
Cc1nn(C)c(C(=O)NC(=S)Nc2ccccc2O)c1Cl | 50.1* | 6.3 | 0.8 | 27.6 | -13.4 | 43.8* | 32.2
CCOC(=O)C1(C)CCCN(C(=O)c2ccc(OC)c(OC)c2)C1 (centres undefined) | x | 11.5 | 6.5 | x | x | -3.8 | x
CCN(CC(=O)NC(C)(C)C)C(=O)COc1c(Cl)cc(Cl)c2ccc(C)nc12 | x | 13.1 | -15.9 | 6.0 | -2.8 | 32.8* | 36.7
Fc1ccc(CNC(=S)Nc2ccccc2Cl)cc1 | -6.9 | -6.3 | -10.2 | -3.8 | -0.9 | 47.1* | 8.9
CCC(C)c1ccc(OCC(=O)Nc2ccc3c(c2)C(=O)NC3=O)cc1 (centres undefined) | -1.8 | 16.2 | 5.1 | -45.9 | 0.8 | -7.0 | x
O=C(N[C@H](CO)Cc1ccccc1)c1ccco1 | -3.6 | 1.2 | -13.2 | 7.1 | 4.2 | -18.7 | x
Cc1ccc(S(=O)(=O)N2CCN(C(=O)CSCc3ccc(C(C)C)cc3)CC2)cc1 | 21.3 | 17.4 | -5.7 | 2.6 | -3.8 | 4.5 | x
Cc1nnc(Sc2cc(NCCCO)c([N+](=O)[O-])c3nonc23)s1 | 92.2* | -6.8 | -7.8 | x | x | 66.8* | 99.8*
Cc1ccc(NCC(=O)c2ccc(C)cc2)cc1 | 82.5* | x | 3.7 | 16.6 | -11.2 | 44.0* | 57.8*
O=C1C(=C(c2ccccc2)N2CCOCC2)Cc2ccccc21 | x | 84.0 | 23.9 | x | x | 69.8* | 78.0*
O=C1c2ccccc2N[C@@H]2C=CC[C@@H]2N1O | 18.6 | 65.0 | -4.3 | x | x | 2.6 | x
C/C(=N\NC(=O)C(c1ccccc1)c1ccccc1)c1ccccn1 | 105.3* | x | 27.5 | 74.9* | -14.0 | 86.5* | 107.7*
CCN(c1ccccc1)S(=O)(=O)c1ccc(NC(=O)c2nc(S(C)(=O)=O)ncc2Cl)cc1 | 96.4* | x | 8.8 | 20.3 | 9.4 | 81.3* | 68.3*
C=C1C(=O)OCC2C(C(=O)O)=CC3C(C)C(C)=CC123 (centres undefined) | x | 4.0 | -16.8 | x | x | 0.0 | x
C=CCNc1ncnc2c1ncn2[C@H]1CN(Cc2ccccc2)C[C@@H](COC(C)=O)O1 | x | 8.0 | 0.7 | x | x | -3.4 | x
C[C@@H](NC(=O)c1[nH]cnc1C(=O)Nc1ccccc1F)c1ccccc1 | x | -28.6 | -27.7 | x | x | 42.3* | 26.3
